Data taken from PubChem BioAssay AID504491 (The Scripps Research Institute Molecular Screening Center, 2011).
Active and inactive are the calls of the source.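 The calls were made as follows: active = inhibition of the target enzyme PAFAH2 of at least 50%, whatever the off-target enzymes show; inactive = PAFAH2 inhibition under 50%.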

Columns and labels:
Assay in all cases: serine hydrolase selectivity versus PAFAH2 – cell lysate, gel-based fluorescence ABPP, carbamate vs triazole urea, selectivity assay, late-stage follow-up (AID 504491)
ABHD11 = details: BW5147 mouse T-cell proteome, gel ABPP FP-Rh, 30 min, at 20 µM, hits give high values
How it was run: (§1)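 material = mouse BW5147 T-cell soluble lysate | quantity = proteome at 1 mg/mL protein | buffer or medium = Dulbecco's phosphate-buffered saline | schedule = compound with proteome 30 min, then probe 30 min, both 25 °C | detection = SDS-PAGE separation with in-gel fluorescence scanning | read-out basis = % inhibition of band intensity relative to DMSO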

APEH = details: BW5147 mouse T-cell proteome, gel ABPP FP-Rh, 30 min, at 20 µM, hits give high values
How it was run: as §1

ESD = details: BW5147 mouse T-cell proteome, gel ABPP FP-Rh, 30 min, at 20 µM, hits give high values
How it was run: as §1

LYPLA1 = details: BW5147 mouse T-cell proteome, gel ABPP FP-Rh, 30 min, at 20 µM, hits give high values
How it was run: as §1

LYPLA2 = details: BW5147 mouse T-cell proteome, gel ABPP FP-Rh, 30 min, at 20 µM, hits give high values
How it was run: as §1

[1] = target: Platelet-activating factor acetylhydrolase 2, cytoplasmic (Mus musculus) (UniProt Q8VDG7); details: BW5147 mouse T-cell proteome, gel ABPP FP-Rh, 30 min; PAFAH2; at 20 µM; hits give high values
Sequence of Platelet-activating factor acetylhydrolase 2, cytoplasmic (Mus musculus) (Q8VDG7 whole entry, looked up): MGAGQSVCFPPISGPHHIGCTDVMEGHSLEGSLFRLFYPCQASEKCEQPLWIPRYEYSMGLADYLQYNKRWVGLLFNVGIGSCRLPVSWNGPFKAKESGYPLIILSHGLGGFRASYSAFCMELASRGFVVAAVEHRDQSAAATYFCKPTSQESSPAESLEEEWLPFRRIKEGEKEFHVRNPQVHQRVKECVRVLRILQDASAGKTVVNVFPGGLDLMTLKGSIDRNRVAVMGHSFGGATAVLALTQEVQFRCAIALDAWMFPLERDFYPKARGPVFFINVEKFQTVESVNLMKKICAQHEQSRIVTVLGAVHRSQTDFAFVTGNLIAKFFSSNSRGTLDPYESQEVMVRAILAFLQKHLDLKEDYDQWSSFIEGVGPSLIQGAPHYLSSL
How it was run: as §1

inhibition (ABHD11) [%]	inhibition (APEH)	inhibition (ESD)	inhibition (LYPLA1)	inhibition (LYPLA2)	inhibition [1]	Compound
100	0% (inactive)	0% (inactive)	0% (inactive)	0% (inactive)	0% (inactive)	O=C(Oc1ccc([N+](=O)[O-])cc1)N1CCCCC1
100	100%	100%	100%	100%	100%	O=C(N1CCCCC1)n1ccnn1
